Activity calls are given as the source filed them. The rule behind the calls is not given here.
Legend:
[1] = target: T1, Prostaglandin E synthase (Homo sapiens) (UniProt O14684); assay: Inhibition of human recombinant mPGES-1 in assessed as conversion of PGH2 into PGE2 at 1 uM at 20 degC after 5 mins by HPLC-UV analysis
T1 sequence (whole entry): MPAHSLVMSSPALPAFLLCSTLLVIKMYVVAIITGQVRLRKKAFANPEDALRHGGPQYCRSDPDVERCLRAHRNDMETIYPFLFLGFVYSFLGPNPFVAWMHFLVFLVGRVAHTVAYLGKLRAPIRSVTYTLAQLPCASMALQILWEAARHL
How it was run: (§1)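 Commercial microsomal human recombinant mPGES-1, diluted about 1:200 in phosphate buffer (50 mM sodium phosphate, 100 mM NaCl, 20% glycerol, pH 7.2). Compound in DMSO added to Tris buffer (50 mM, pH 7.2) with freshly dissolved 2.5 mM reduced glutathione, 5 min, then enzyme, 5 min preincubation at room temperature. PGH2 started reaction, 5 min at room temperature. PGE2 measured by online SPE-HPLC-UV at 195 nm. Reference incubations without enzyme gave non-enzymatic PGE2.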

[2] = target: T2, Prostaglandin E synthase (Homo sapiens, UniProt O14684); assay: Inhibition of mPGES-1
T2 sequence (O14684 whole entry): T1 sequence (whole entry)
How it was run: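 PGH2 was the substrate, and reactions ran for 5 min. One version used microsomes from A549 cells at 0 °C. The other used commercial microsomes containing human recombinant mPGES-1, at 20 °C or room temperature, in 50 mM Tris pH 7.2 with 2.5 mM GSH. PGE2 formed was measured by online solid-phase extraction HPLC with UV detection.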

[3] = target: T1, Prostaglandin E synthase (Homo sapiens); assay: Inhibition of mPGES-1 in human A549 cell microsomes assessed as conversion of PGH2 into PGE2 at 3.3 uM at 0 degC after 5 mins by HPLC-UV analysis; conditions: Microsome
How it was run: (§2)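 Enzyme source was microsomes from A549 cells. Compound was incubated with PGH2 substrate for 5 min at 0 °C. PGE2 formation was monitored by online solid phase extraction HPLC with UV detection. Values are means of at least two independent determinations.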

[4] = target: T2, Prostaglandin E synthase; assay: Inhibition of human recombinant mPGES-1 in assessed as conversion of PGH2 into PGE2 at 20 degC after 5 mins by HPLC-UV analysis
How it was run: as §1, with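 “temperature.” for “temperature. PGE2 measured by online SPE-HPLC-UV at 195 nm. Reference incubations without enzyme gave non-enzymatic PGE2.”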

[5] = target: T1, Prostaglandin E synthase (Homo sapiens); assay: Inhibition of human recombinant mPGES-1 in assessed as conversion of PGH2 into PGE2 at 10 uM at 20 degC after 5 mins by HPLC-UV analysis in presence of 0.1% Triton X-100
How it was run: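 Human recombinant mPGES-1 microsomes in Tris buffer (50 mM, pH 7.2) containing 2.5 mM glutathione, with 0.1% Triton X-100 added. Compound in DMSO, 5 min preincubation with enzyme at room temperature, then PGH2 substrate, 5 min reaction at 20 °C. PGE2 formed was quantified by online solid phase extraction HPLC with UV detection.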

[6] = target: T2, Prostaglandin E synthase; assay: Inhibition of mPGES-1 in human A549 cell microsomes assessed as conversion of PGH2 into PGE2 at 0 degC after 5 mins by HPLC-UV analysis; design: species or system Microsome; how it was run: as §2

inhibition [1]	inhibition [3]	Compound	other results
inactive	–	CCCCCCCCCCCC(=O)c1cc(C(=O)O)n(C)c1	–
59%	–	CCCCCCCCCCCC(=O)c1c(C)c(C(=O)O)n(C)c1C	–
35%	–	CCCCCCCCCCCC(=O)c1c(C)c(CCC(=O)NN)n(C)c1C	–
–	–	CS(=O)(=O)Nc1ccc([N+](=O)[O-])cc1OC1CCCCC1 [NS-398]	IC50 [2]: 10 µM
91%	63%	CCCCCCCCCCCCCC(=O)c1c(C)c(CCC(=O)O)n(C)c1C	–
99%	–	CCCCCCCCCCCC(=O)c1c(C)c(C(=O)O)n(-c2ccccc2)c1C	–
77%	–	CCCCCCCCCCCC(=O)c1c(C)c(CCC(=O)NS(=O)(=O)c2ccccc2)n(C)c1C	–
inactive	inactive	Cc1c(C(=O)c2ccc3ccccc3c2)c(C)n(C)c1CCC(=O)O	–
64%	–	CCCCCCCCCCCC(=O)c1c(-c2ccccc2)c(CCC(=O)O)n(Cc2ccccc2)c1C	–
70%	–	CCCCCCCCCCCC(=O)c1c(C)c(CCCC(=O)O)n(C)c1C	–
22%	–	CCCCCCCCCCCC(=O)c1c(C)c(CC(=O)O)n(C)c1C	–
23%	–	CCCCCCCCCCCC(=O)c1c(C)c(CC(=O)O)n(-c2ccccc2)c1C	–
inactive	62%	CCCCCCCCCC(=O)c1c(C)c(CCC(=O)O)n(C)c1C	–
17%	–	CCCCCCCCCCCC(=O)c1c(C)[nH]c(CC(=O)O)c1C	–
inactive	67%	CCCCCCCOc1cccc(C(=O)c2c(C)c(CCC(=O)O)n(C)c2C)c1	–
inactive	–	CCCCCCCCCCCC(=O)c1cc(CCC(=O)O)n(C)c1	–
65%	–	CCCCCCCCCCCC(=O)c1c(C)c(CCC(=O)O)n(-c2ccccc2)c1C	–
97%	35%	CCCCCCCCCCCCCCCC(=O)c1c(C)c(CCC(=O)O)n(C)c1C	–
39%	–	CCCCCCCCCCCC(=O)c1c(C)c(CCC(N)=O)n(C)c1C	–
inactive	inactive	Cc1c(C(=O)CCc2ccccc2)c(C)n(C)c1CCC(=O)O	–
inactive	55%	CCCCCCCC(=O)c1c(C)c(CCC(=O)O)n(C)c1C	–
35%	–	CCCCCCCCCCCC(=O)c1c(C)c(CC(=O)O)n(Cc2ccccc2)c1C	–
90%	–	CCCCCCCCCCCC(=O)c1c(-c2ccccc2)c(CCC(=O)O)n(C)c1C	IC50 [4]: 0.14 µM; inhibition [5]: inactive
inactive	inactive	Cc1c(C(=O)c2cccc3ccccc23)c(C)n(C)c1CCC(=O)O	–
inactive	23%	CCCCCCCCOc1ccccc1C(=O)c1c(C)c(CCC(=O)O)n(C)c1C	–

inhibition [1]	inhibition [3]	Compound	other results
inactive	inactive	CCCCCCC(=O)c1c(C)c(CCC(=O)O)n(C)c1C	–
62%	–	CCCCCCCCCCCC(=O)c1c(C)c(CCC(=O)O)n(Cc2ccccc2)c1C	–
inactive	inactive	CCCC(=O)c1c(C)c(CCC(=O)O)n(C)c1C	–
54%	74%	CCCCCCCCCCCC(=O)c1c(C)c(CCC(=O)O)n(C)c1C	IC50 [6]: 0.8 µM; IC50 [4]: 0.67 µM; inhibition [5]: inactive; IC50 [2]: 0.8 µM
22%	–	CCCCCCCCCCCC(=O)c1c(C)c(CCC#N)n(C)c1C	–
37%	–	CCCCCCCCCCCCc1c(C)c(C(=O)O)n(C)c1C	–
inactive	inactive	Cc1c(C(=O)c2ccc(-c3ccccc3)cc2)c(C)n(C)c1CCC(=O)O	–
inactive	–	CCCCCCCCCCCC(=O)c1cc(CC(=O)O)n(C)c1	–
65%	–	CCCCCCCCCCCC(=O)c1c(C)c(C(=O)O)n(Cc2ccccc2)c1C	–
inactive	–	Cc1c(C(=O)Cc2ccc(-c3ccccc3)cc2)c(C)n(C)c1CCC(=O)O	–
–	–	CC(C)c1ccc2c(c1)c(SC(C)(C)C)c(CC(C)(C)C(=O)O)n2Cc1ccc(Cl)cc1	inhibition [5]: 75%
78%	–	CCCCCCCCCCCC(=O)c1c(C)c(CCC(=O)O)n(Cc2ccc(Cl)cc2)c1C	–
32%	64%	CCCCCCOc1ccc(C(=O)c2c(C)c(CCC(=O)O)n(C)c2C)cc1	–
97%	inactive	CCCCCCCCCCCCCCCCCC(=O)c1c(C)c(CCC(=O)O)n(C)c1C	–
72%	–	CCCCCCCCCCCC(=O)c1c(C)c(CCC(=O)O)n(Cc2ccc(OC)cc2)c1C	–
52%	–	CCCCCCCCCCCC(=O)c1c(C)c(CCC(=O)O)n(Cc2ccc(C)cc2)c1C	–
–	–	CCCCCCC(Sc1nc(Cl)cc(NCc2ccc(-c3ccccc3)cc2)n1)C(=O)O (stereo not drawn)	inhibition [5]: inactive
27%	–	CCCCCCCCCCCC(=O)c1c(C)c(CCC(=O)O)n(Cc2ccc(C(=O)O)cc2)c1C	–
52%	–	CCCCCCCCCCCC(=O)c1c(C)c(CCC(=O)NS(C)(=O)=O)n(C)c1C	IC50 [4]: 0.6 µM; inhibition [5]: inactive
53%	–	CCCCCCCCCCCC(=O)c1c(C)c(CCC(=O)O)n(Cc2ccc(O)cc2)c1C	–
62%	–	CCCCCCCCCCCC(=O)c1c(C)[nH]c(C(=O)O)c1C	–
38%	–	CCCCCCCCCCCC(=O)c1c(C)[nH]c(CCC(=O)O)c1C	–
28%	–	CCCCCCCCCCCC(=O)c1c(C)c(CCC(=O)O)n(Cc2ccc(C(N)=O)cc2)c1C	–
inactive	inactive	Cc1c(C(=O)c2ccccc2)c(C)n(C)c1CCC(=O)O	–
